pIC50: −log10 of the molar value. The source made the active and inactive calls. The calls are words filed in the database; no cut-off is given here.
Tests used:
SW480 [1] = assay: Cell cycle arrest in human SW480 cells assessed as accumulation at S phase at 30 uM after 48 hrs by flow cytometry; format: functional
Summary of the method: (§1)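 SW480 cells treated 48 h at 30 µM in 0.1% DMSO medium. DNA content measured by propidium iodide flow cytometry. Cells gated as 2n G0/G1, S (2<n<4), 4n G2/M and >4n (polyploid). Data are means ± SD of a representative experiment among three independent.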

SW480 [2] = assay: Cell cycle arrest in human SW480 cells assessed as >4n cells at 30 uM after 48 hrs by flow cytometry; format: functional; summary of the method: as §1
SW480 [3] = assay: Antiproliferative activity against human SW480 cells assessed as cell viability using propidium iodide staining after 48 hrs; format: functional, cell-based; settings: for pIC50: SW480, 48 h
Summary of the method: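 SW480 cells grown in RPMI with 10% FBS and 1% antibiotics; 30,000 cells/well seeded, treated after 24 h with compound in 0.1% DMSO (1 nM to 100 µM; 0.1% DMSO control). At 48 h adherent (trypsinized) plus detached cells stained with 1 µg/mL propidium iodide, counted by flow cytometry. IC50 from parametric regression of % viable cells vs control; triplicate wells, three experiments.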

SW480 [4] = assay: Cell cycle arrest in human SW480 cells assessed as accumulation at G0/G1 phase at 30 uM after 48 hrs by flow cytometry; format: functional; summary of the method: as §1
SW480 [5] = assay: Cell cycle arrest in human SW480 cells assessed as 4n cells at 30 uM after 48 hrs by flow cytometry; format: functional; summary of the method: as §1
SW480 [6] = assay: Cell cycle arrest in human SW480 cells assessed as polyploid cells generation at 30 uM after 48 hrs by flow cytometry; format: functional, cell-based; summary of the method: as §1
SW480 [7] = assay: Cell cycle arrest in human SW480 cells assessed as tetraploid cells generation at 30 uM after 48 hrs by flow cytometry; format: functional, cell-based; summary of the method: as §1
SW480 [8] = assay: Cell cycle arrest in human SW480 cells assessed as disturbance of diploid cells at 30 uM after 48 hrs by flow cytometry; format: functional, cell-based; summary of the method: as §1
SW480 [9] = assay: Cell cycle arrest in human SW480 cells assessed as increase of 4n and >4n cells at 0.2 uM after 48 hrs by flow cytometry; format: functional, cell-based
Summary of the method: (§2)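 SW480 cells treated for 48 h at 0.2, 0.5 or 1.0 µM. DNA content was read by propidium iodide staining and flow cytometry. Populations were gated as 2n G0/G1, S (2<n<4), 4n G2/M and >4n. Means ± SD of a representative experiment out of three.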

SW480 [10] = assay: Cell cycle arrest in human SW480 cells assessed as cytokinesis cells at 0.5 uM after 48 hrs by microscopic analysis; format: functional, cell-based
Summary of the method: (§3)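 SW480 cells left untreated or exposed to 0.5 µM for 48 h. Actin was immunostained (Alexa 488) to show cell shape and nuclei were stained with Hoechst 33342. Fluorescence microscopy at 100x with identical settings; example of three independent experiments.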

SW480 [11] = assay: Antiproliferative activity against human SW480 cells assessed as cell viability using propidium iodide staining; format: functional, cell-based; settings: TDE = time-dependent effect
Summary of the method: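 SW480 colon carcinoma cells grown in RPMI with 10% FBS and 1% antibiotics. 30,000 cells/well were seeded, then treated after 24 h in medium with 0.1% DMSO (vehicle control 0.1% DMSO) at 1 nM to 100 µM for 48 h. Adherent plus detached cells were stained with 1 µg/mL propidium iodide and counted by flow cytometry. IC50 came from parametric regression of % viable cells vs control. Triplicate wells, three experiments.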

SW480 [12] = assay: Cell cycle arrest in human SW480 cells assessed as mitotic disturbances using Hoechst staining at 0.5 uM after 48 hrs by microscopic analysis; format: functional, cell-based; summary of the method: as §3
SW480 [13] = assay: Cell cycle arrest in human SW480 cells assessed as accumulation of polyploid cells at 0.5 uM after 48 hrs by microscopic analysis; format: functional, cell-based; summary of the method: as §3
SW480 [14] = assay: Antiproliferative activity against human SW480 cells assessed as cell viability using propidium iodide staining at 0.2 uM after 72 hrs; format: functional, cell-based
Summary of the method: (§4)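 SW480 cells (RPMI, 10% FBS, 1% antibiotics) seeded at 30,000/well and treated 24 h later in 0.1% DMSO medium; 0.1% DMSO alone as control. After 24, 48 and 72 h, trypsinized adherent plus detached cells were labelled with 1 µg/mL propidium iodide and viable (PI-excluding) cells counted by flow cytometry. Triplicate wells; representative of three experiments, means ± SD.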

SW480 [15] = assay: Cell cycle arrest in human SW480 cells assessed as increase of 4n and >4n cells at 0.5 uM after 48 hrs by flow cytometry; format: functional, cell-based; summary of the method: as §2
SW480 [16] = assay: Antiproliferative activity against human SW480 cells assessed as cell viability using propidium iodide staining after 48 hrs; settings: SW480, 48 h
SW480 [17] = assay: Cell cycle arrest in human SW480 cells assessed as increase of 4n and >4n cells at 1 uM after 48 hrs by flow cytometry; format: functional, cell-based; summary of the method: as §2
SW480 [18] = assay: Antiproliferative activity against human SW480 cells assessed as cell viability using propidium iodide staining at 0.5 uM after 72 hrs; format: functional, cell-based; summary of the method: as §4

| Compound | pIC50 (SW480 [3]) | Activity (SW480 [6]) | Activity (SW480 [7]) | Activity (SW480 [8]) | also measured |
| --- | --- | --- | --- | --- | --- |
| COc1cc(/C=C/c2cc(OC)cc(OC)c2O)cc(OC)c1 | 4.77 | – | – | – | Activity (SW480 [1]): 15%; Activity (SW480 [2]): 10%; Activity (SW480 [4]): 50%; Activity (SW480 [5]): 25% |
| COc1cc(/C=C/c2ccc(OC)c(OC)c2)c(O)c(OC)c1 | 4.38 | – | – | – | – |
| COc1ccc(/C=C/c2cc(OC)cc(OC)c2O)cc1 | 4.37 | Active | Active | Active | – |
| COc1ccc(/C=C\c2cc(OC)cc(OC)c2O)cc1 | 4.74 | Active | Active | Active | – |
| COc1cc(/C=C\c2cc(OC)cc(OC)c2)cc(OC)c1 | 4.89 | Active | Active | Active | – |
| COc1cc(/C=C\c2cc(OC)cc(OC)c2O)cc(OC)c1 | 5.15 | Active | Active | Active | – |
| COc1cc(/C=C\c2ccc(OC)c(OC)c2)c(O)c(OC)c1 | 5.00 | Active | Active | Active | – |
| COc1cc(/C=C/c2cc(OC)cc(OC)c2)cc(OC)c1 | 4.32 | – | – | – | Activity (SW480 [1]): 15%; Activity (SW480 [2]): 10%; Activity (SW480 [4]): 50%; Activity (SW480 [5]): 25% |
| COc1ccc(/C=C\c2cc(OC)cc(OC)c2)cc1 [8Z-3,4',5-TRIMETHOXYSTILBENE] | 6.52 | Active | Active | Active | Activity (SW480 [9]): inactive; Activity (SW480 [10]): Active; Activity (SW480 [11]): tde; Activity (SW480 [12]): Active; Activity (SW480 [3]): Dose-dependent effect; Activity (SW480 [13]): Active; Activity (SW480 [14]): inactive; Activity (SW480 [15]): Active; pIC50 (SW480 [16]): 6.52; Activity (SW480 [17]): Active; Activity (SW480 [18]): inactive |
| COc1cc(/C=C/c2ccc(OC)c(OC)c2)cc(OC)c1 [(E)-3,4,3',5'-TETRAMETHOXYSTILBENE] | 4.00 | – | – | – | Activity (SW480 [1]): 15%; Activity (SW480 [2]): 10%; Activity (SW480 [4]): 50%; Activity (SW480 [5]): 25% |
| COc1cc(/C=C\c2ccc(OC)c(OC)c2)cc(OC)c1 [(Z)-3,4,3',5'-TETRAMETHOXYSTILBENE] | 5.02 | Active | Active | Active | – |
| Oc1ccc(/C=C\c2cc(O)cc(O)c2)cc1 [CIS-RESVERATROL] | 4.05 | – | – | – | Activity (SW480 [1]): 15%; Activity (SW480 [2]): 10%; Activity (SW480 [4]): 50%; Activity (SW480 [5]): 25% |
| Oc1ccc(/C=C/c2cc(O)cc(O)c2)cc1 [RESVERATROL] | 4.70 | – | – | – | – |
| COc1ccc(/C=C/c2cc(OC)cc(OC)c2)cc1 [TRISMETHOXYRESVERATROL] | 4.27 | Active | Active | Active | – |
